According to ChEMBL document CHEMBL2390862, “Enmein-type diterpenoid analogs from natural kaurene-type oridonin: Synthesis and their antitumor biological evaluation” (Eur J Med Chem, 2013):

Experiments:
[1] = tested on: MGC-803; assay: Cytotoxicity against human MGC803 cells after 72 hrs by MTT assay; type: functional, cell-based; conditions: MGC-803, 72 h
Method in brief: (§1)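 K562, CaEs-17, Bel-7402 and MGC-803 cells in log phase seeded at 5 × 10⁴ cells/mL, incubated with or without test compounds at 37 °C, 5% CO₂; after 72 h MTT (5 mg/mL stock) added for 4 h, formazan dissolved in DMSO, OD read at 490 nm. Negative reference 0.1% DMSO, Taxol positive control. IC50 as mean ± S.D. of three independent experiments.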

[2] = tested on: K562; assay: Cytotoxicity against human K562 cells after 72 hrs by MTT assay; type: functional, cell-based; conditions: K562, 72 h; method in brief: as §1
[3] = Cytotoxicity against human CaEs17 cells after 72 hrs by MTT assay; type: functional, cell-based; conditions: CaEs17, 72 h; method in brief: as §1
[4] = tested on: Bel-7402; assay: Cytotoxicity against human Bel7402 cells after 72 hrs by MTT assay; type: functional, cell-based; conditions: Bel-7402, 72 h; method in brief: as §1
[5] = tested on: Bel-7402; assay: Induction of apoptosis in human Bel7402 cells assessed as late apoptotic cells at 0.3 uM after 2 days by Annexin-V/FITC-propidium iodide staining-based flow cytometry (reference value: 2.2 %); type: functional
[6] = tested on: Bel-7402; assay: Induction of apoptosis in human Bel7402 cells assessed as increase in caspase 8 expression after 48 hrs by Western blotting analysis; type: functional, cell-based
Method in brief: (§2)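 Bel-7402 cells treated with vehicle control or compound at 0.15, 0.3 or […] (so in the source). Lysates at […] protein per lane (so in the source) separated by 10% SDS-PAGE, transferred to nitrocellulose and immunoblotted, with β-actin measured as reference. Significance vs. vehicle control marked at P < 0.05 and P < 0.01.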

[7] = tested on: Bel-7402; assay: Induction of apoptosis in human Bel7402 cells assessed as late apoptotic cells at 0.6 uM after 2 days by Annexin-V/FITC-propidium iodide staining-based flow cytometry (reference value: 2.2 %); type: functional
[8] = tested on: Bel-7402; assay: Induction of mitochondrial membrane depolarization in human Bel7402 cells assessed as apoptotic cells after 48 hrs by JC-1 staining-based flow cytometry; type: functional, cell-based
Method in brief: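 In triplicate, Bel-7402 cells cultured overnight, then incubated with compound (0, 0.15, 0.3, […] as printed) or vehicle for 48 h, stained with the lipophilic cationic dye JC-1. Cells with collapsed mitochondrial membrane potential counted by flow cytometry.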

[9] = tested on: Bel-7402; assay: Induction of apoptosis in human Bel7402 cells assessed as increase in caspase 9 expression after 48 hrs by Western blotting analysis; type: functional, cell-based; method in brief: as §2
[10] = tested on: Bel-7402; assay: Induction of apoptosis in human Bel7402 cells assessed as increase in cytochrome C expression after 48 hrs by Western blotting analysis; type: functional, cell-based; method in brief: as §2
[11] = tested on: Bel-7402; assay: Induction of apoptosis in human Bel7402 cells assessed as viable cells at 0.15 uM after 2 days by Annexin-V/FITC-propidium iodide staining-based flow cytometry (reference value: 94.1 %); type: functional; conditions: Bel-7402, 48 h, read-out: Activity
[12] = tested on: Bel-7402; assay: Cell cycle arrest in human Bel7402 cells assessed as accumulation at G1 phase at 0.15 uM after 48 hrs by propidium iodide staining-based FACS analysis (reference value: 48.23 %); type: functional
Method in brief: (§3)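 Bel-7402 cells seeded at 5.0 × 10³ cells/well and incubated 24 h at 37 °C, then exposed to test compound or DMSO solvent control for 48 h. Cells fixed in 70% ethanol, RNase-treated, PI-stained; DNA content of nuclei measured by flow cytometry.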

[13] = tested on: Bel-7402; assay: Induction of apoptosis in human Bel7402 cells assessed as early apoptotic cells at 0.6 uM after 2 days by Annexin-V/FITC-propidium iodide staining-based flow cytometry (reference value: 2.6 %); type: functional
[14] = tested on: Bel-7402; assay: Induction of mitochondrial membrane depolarization in human Bel7402 cells assessed as normal cells at 0.6 uM after 48 hrs by JC-1 staining-based flow cytometry; type: functional
[15] = tested on: Bel-7402; assay: Induction of apoptosis in human Bel7402 cells assessed as early and late apoptotic cells at 0.15 uM after 2 days by Annexin-V/FITC-propidium iodide staining-based flow cytometry (reference value: 4.8 %); type: functional
[16] = tested on: Bel-7402; assay: Induction of apoptosis in human Bel7402 cells assessed as late apoptotic cells at 0.15 uM after 2 days by Annexin-V/FITC-propidium iodide staining-based flow cytometry (reference value: 2.2 %); type: functional
[17] = tested on: Bel-7402; assay: Cell cycle arrest in human Bel7402 cells assessed as accumulation at S phase at 0.6 uM after 48 hrs by propidium iodide staining-based FACS analysis (reference value: 39.17 %).; type: functional; method in brief: as §3
[18] = tested on: Bel-7402; assay: Induction of apoptosis in human Bel7402 cells assessed as increase in Bax expression after 48 hrs by Western blotting analysis; type: functional, cell-based; method in brief: as §2
[19] = tested on: Bel-7402; assay: Induction of apoptosis in human Bel7402 cells assessed as early apoptotic cells at 0.3 uM after 2 days by Annexin-V/FITC-propidium iodide staining-based flow cytometry (reference value: 2.6 %); type: functional
[20] = tested on: Bel-7402; assay: Induction of apoptosis in human Bel7402 cells assessed as early and late apoptotic cells at 0.3 uM after 2 days by Annexin-V/FITC-propidium iodide staining-based flow cytometry (reference value: 4.8 %); type: functional
[21] = tested on: Bel-7402; assay: Induction of apoptosis in human Bel7402 cells at 0.15 uM after 48 hrs by propidium iodide staining-based FACS analysis (reference value: 1.67 %); type: functional; method in brief: as §3
[22] = tested on: Bel-7402; assay: Induction of apoptosis in human Bel7402 cells assessed as viable cells at 0.6 uM after 2 days by Annexin-V/FITC-propidium iodide staining-based flow cytometry (reference value: 94.1 %); type: functional; conditions: Bel-7402, 48 h, read-out: Activity
[23] = tested on: Bel-7402; assay: Induction of apoptosis in human Bel7402 cells assessed as increase in Fas expression after 48 hrs by Western blotting analysis; type: functional, cell-based; method in brief: as §2
[24] = tested on: Bel-7402; assay: Induction of apoptosis in human Bel7402 cells after 2 days by Annexin-V/FITC-propidium iodide staining-based flow cytometry; type: functional, cell-based
[25] = tested on: Bel-7402; assay: Induction of apoptosis in human Bel7402 cells at 0.6 uM after 48 hrs by propidium iodide staining-based FACS analysis (reference value: 1.67 %); type: functional; method in brief: as §3
[26] = tested on: Bel-7402; assay: Cell cycle arrest in human Bel7402 cells assessed as accumulation at G1 phase at 0.3 uM after 48 hrs by propidium iodide staining-based FACS analysis (reference value: 48.23 %); type: functional; method in brief: as §3
[27] = tested on: Bel-7402; assay: Induction of apoptosis in human Bel7402 cells assessed as necrotic cells at 0.3 uM after 2 days by Annexin-V/FITC-propidium iodide staining-based flow cytometry (reference value: 1.1 %); type: functional
[28] = tested on: Bel-7402; assay: Cell cycle arrest in human Bel7402 cells assessed as accumulation at G2/M phase at 0.3 uM after 48 hrs by propidium iodide staining-based FACS analysis (reference value: 12.60 %); type: functional; method in brief: as §3
[29] = tested on: Bel-7402; assay: Cell cycle arrest in human Bel7402 cells assessed as accumulation at S phase at 0.15 uM after 48 hrs by propidium iodide staining-based FACS analysis (reference value: 39.17 %); type: functional; method in brief: as §3
[30] = tested on: Bel-7402; assay: Induction of apoptosis in human Bel7402 cells assessed as necrotic cells at 0.15 uM after 2 days by Annexin-V/FITC-propidium iodide staining-based flow cytometry (reference value: 1.1 %); type: functional
[31] = tested on: Bel-7402; assay: Induction of apoptosis in human Bel7402 cells assessed as early and late apoptotic cells at 0.6 uM after 2 days by Annexin-V/FITC-propidium iodide staining-based flow cytometry (reference value: 4.8 %); type: functional
[32] = tested on: Bel-7402; assay: Induction of apoptosis in human Bel7402 cells at 0.3 uM after 48 hrs by propidium iodide staining-based FACS analysis (reference value: 1.67 %); type: functional; method in brief: as §3
[33] = tested on: Bel-7402; assay: Induction of apoptosis in human Bel7402 cells assessed as reduction in Bcl2 expression after 48 hrs by Western blotting analysis; type: functional, cell-based; method in brief: as §2
[34] = tested on: Bel-7402; assay: Induction of apoptosis in human Bel7402 cells assessed as early apoptotic cells at 0.15 uM after 2 days by Annexin-V/FITC-propidium iodide staining-based flow cytometry (reference value: 2.6 %); type: functional
[35] = tested on: Bel-7402; assay: Induction of apoptosis in human Bel7402 cells assessed as necrotic cells at 0.6 uM after 2 days by Annexin-V/FITC-propidium iodide staining-based flow cytometry (reference value: 1.1 %); type: functional
[36] = tested on: Bel-7402; assay: Induction of apoptosis in human Bel7402 cells assessed as viable cells at 0.3 uM after 2 days by Annexin-V/FITC-propidium iodide staining-based flow cytometry (reference value: 94.1 %); type: functional; conditions: Bel-7402, 48 h, read-out: Activity
[37] = tested on: Bel-7402; assay: Induction of apoptosis in human Bel7402 cells assessed as increase in caspase 3 expression after 48 hrs by Western blotting analysis; type: functional, cell-based; method in brief: as §2
[38] = tested on: Bel-7402; assay: Induction of mitochondrial membrane depolarization in human Bel7402 cells assessed as normal cells at 0.3 uM after 48 hrs by JC-1 staining-based flow cytometry; type: functional
[39] = tested on: Bel-7402; assay: Cell cycle arrest in human Bel7402 cells assessed as accumulation at G2/M phase at 0.6 uM after 48 hrs by propidium iodide staining-based FACS analysis (reference value: 12.60 %); type: functional; method in brief: as §3
[40] = tested on: Bel-7402; assay: Cell cycle arrest in human Bel7402 cells assessed as accumulation at G1 phase at 0.6 uM after 48 hrs by propidium iodide staining-based FACS analysis (reference value: 48.23 %); type: functional; method in brief: as §3
[41] = tested on: Bel-7402; assay: Cell cycle arrest in human Bel7402 cells assessed as accumulation at S phase at 0.3 uM after 48 hrs by propidium iodide staining-based FACS analysis (reference value: 39.17 %); type: functional; method in brief: as §3
[42] = tested on: Bel-7402; assay: Cell cycle arrest in human Bel7402 cells assessed as accumulation at G2/M phase at 0.15 uM after 48 hrs by propidium iodide staining-based FACS analysis (reference value: 12.60 %); type: functional; method in brief: as §3

## C=C1C(=O)[C@@]23C(=O)O[C@H]4CCC(C)(C)[C@H]5[C@H](O)OC[C@@]45[C@@H]2CC[C@@H]1[C@H]3OC(=O)c1ccccc1
[1]
  IC50: 930 nM
[2]
  IC50: 210 nM
[3]
  IC50: 540 nM
[4]
  IC50: 1420 nM

## C=C1C(=O)[C@@]23C(=O)O[C@H]4CCC(C)(C)[C@H]5[C@H](O)OC[C@@]45[C@@H]2CC[C@@H]1[C@H]3OC(=O)c1ccc(Cl)cc1
[1]
  IC50: 1220 nM
[5]
  Activity: 18.5%
[6]
  Activity: Dose-dependent effect
[7]
  Activity: 28.1%
[8]
  Activity: Dose-dependent effect
[9]
  Activity: Dose-dependent effect
[10]
  Activity: Dose-dependent effect
[11]
  viability at 0.15 µM: 84.6%
[12]
  Activity: 46.18%
[13]
  Activity: 22.4%
[14]
  Activity: 54.4%
[15]
  Activity: 14.3%
[16]
  Activity: 5.5%
[17]
  Activity: 20.17%
[18]
  Activity: Dose-dependent effect
[19]
  Activity: 14.8%
[20]
  Activity: 33.3%
[21]
  Activity: 2.07%
[22]
  viability at 0.6 µM: 48.8%
[23]
  Activity: Dose-dependent effect
[24]
  Activity: Dose-dependent effect
[25]
  Activity: 31.97%
[26]
  Activity: 50.28%
[2]
  IC50: 240 nM
[27]
  Activity: 0.3%
[28]
  Activity: 20.48%
[29]
  Activity: 38.72%
[30]
  Activity: 1%
[31]
  Activity: 50.5%
[3]
  IC50: 280 nM
[32]
  Activity: 14.86%
[4]
  IC50: 870 nM
[33]
  Activity: Dose-dependent effect
[34]
  Activity: 8.8%
[35]
  Activity: 0.7%
[36]
  viability at 0.3 µM: 66.5%
[37]
  Activity: Dose-dependent effect
[38]
  Activity: 82.4%
[39]
  Activity: 28.76%
[40]
  Activity: 51.07%
[41]
  Activity: 29.24%
[42]
  Activity: 15.1%

## C=C1C(=O)[C@@]23C(=O)O[C@H]4CCC(C)(C)[C@H]5[C@H](O)OC[C@@]45[C@@H]2CC[C@@H]1[C@H]3OC(C)=O
[1]
  IC50: 1990 nM
[2]
  IC50: 1110 nM
[3]
  IC50: 1590 nM
[4]
  IC50: 1970 nM
